The target of test [1] is T1, Ectonucleoside triphosphate diphosphohydrolase 3 (Homo sapiens) (UniProt O75355).
T1 sequence (whole entry): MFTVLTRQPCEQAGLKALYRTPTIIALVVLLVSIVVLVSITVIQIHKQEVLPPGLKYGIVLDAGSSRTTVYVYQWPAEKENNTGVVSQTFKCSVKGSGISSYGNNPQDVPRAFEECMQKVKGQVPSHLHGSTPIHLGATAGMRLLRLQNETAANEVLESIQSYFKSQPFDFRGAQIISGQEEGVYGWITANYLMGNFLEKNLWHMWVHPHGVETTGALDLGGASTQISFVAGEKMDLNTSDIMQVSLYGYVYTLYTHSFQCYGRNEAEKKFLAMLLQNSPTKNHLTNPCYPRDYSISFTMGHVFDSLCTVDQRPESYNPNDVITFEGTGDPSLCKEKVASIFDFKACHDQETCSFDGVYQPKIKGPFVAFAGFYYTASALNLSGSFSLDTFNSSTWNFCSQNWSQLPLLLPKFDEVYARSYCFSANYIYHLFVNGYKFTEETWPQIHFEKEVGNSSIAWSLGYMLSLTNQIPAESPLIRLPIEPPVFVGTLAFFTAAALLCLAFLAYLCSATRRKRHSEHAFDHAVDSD
Put plainly: Inhibition of human NTPDase3 at 100 uM using ATP as substrate preincubated for 3 mins followed by substrate addition measured after 10 mins by malachite green reagent-based assay. In a few lines: (§1)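 Compound at 100 μM, 3 min preincubation, 100 μM ATP, 10 min. Stopped with malachite green; Pi read at 630 nm. Blank with enzyme added after stop subtracted. Activity with ATP alone taken as 100%.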

Test [2] has as its target P2Y purinoceptor 2 (Homo sapiens) (UniProt P41231). The test is described as follows: Agonist activity at recombinant human P2RY2 expressed in AD293 cells assessed as increase in intracellular calcium levels by Fluo-4/AM dye-based spectrofluorometer. The test is classed as functional, cell-based. In a few lines:
(§2)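 Human P2Y2, P2Y4 or P2Y6 receptor stably expressed in AD293 cells. Compound at 100 μM. Agonism read as change in intracellular calcium (Δ[Ca2+]i), with UDP or UTP as control.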
Background: A change in cytosolic calcium serves as a functional read-out for many receptors and channels.

For test [3], the target named is P2Y purinoceptor 6 (Homo sapiens) (UniProt Q15077). The test is described as follows: Agonist activity at recombinant human P2RY6 expressed in AD293 cells assessed as increase in intracellular IP1 levels. The test is classed as functional, cell-based. Summed up: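 Human P2Y6 receptor stably expressed in AD293 cells. Compound at 100 μM. Gq activation read as accumulation of inositol 1-phosphate (IP1).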

Test [4] addresses P2Y purinoceptor 4 (Homo sapiens) (UniProt P51582). Put plainly: Agonist activity at recombinant human P2RY4 expressed in AD293 cells assessed as increase in intracellular calcium levels by Fluo-4/AM dye-based spectrofluorometer. It counts as functional, cell-based. Summed up: as §2
For test [5], the target named is T2, Ectonucleotide pyrophosphatase/phosphodiesterase family member 1 (Homo sapiens) (UniProt P22413).
T2 sequence (whole entry): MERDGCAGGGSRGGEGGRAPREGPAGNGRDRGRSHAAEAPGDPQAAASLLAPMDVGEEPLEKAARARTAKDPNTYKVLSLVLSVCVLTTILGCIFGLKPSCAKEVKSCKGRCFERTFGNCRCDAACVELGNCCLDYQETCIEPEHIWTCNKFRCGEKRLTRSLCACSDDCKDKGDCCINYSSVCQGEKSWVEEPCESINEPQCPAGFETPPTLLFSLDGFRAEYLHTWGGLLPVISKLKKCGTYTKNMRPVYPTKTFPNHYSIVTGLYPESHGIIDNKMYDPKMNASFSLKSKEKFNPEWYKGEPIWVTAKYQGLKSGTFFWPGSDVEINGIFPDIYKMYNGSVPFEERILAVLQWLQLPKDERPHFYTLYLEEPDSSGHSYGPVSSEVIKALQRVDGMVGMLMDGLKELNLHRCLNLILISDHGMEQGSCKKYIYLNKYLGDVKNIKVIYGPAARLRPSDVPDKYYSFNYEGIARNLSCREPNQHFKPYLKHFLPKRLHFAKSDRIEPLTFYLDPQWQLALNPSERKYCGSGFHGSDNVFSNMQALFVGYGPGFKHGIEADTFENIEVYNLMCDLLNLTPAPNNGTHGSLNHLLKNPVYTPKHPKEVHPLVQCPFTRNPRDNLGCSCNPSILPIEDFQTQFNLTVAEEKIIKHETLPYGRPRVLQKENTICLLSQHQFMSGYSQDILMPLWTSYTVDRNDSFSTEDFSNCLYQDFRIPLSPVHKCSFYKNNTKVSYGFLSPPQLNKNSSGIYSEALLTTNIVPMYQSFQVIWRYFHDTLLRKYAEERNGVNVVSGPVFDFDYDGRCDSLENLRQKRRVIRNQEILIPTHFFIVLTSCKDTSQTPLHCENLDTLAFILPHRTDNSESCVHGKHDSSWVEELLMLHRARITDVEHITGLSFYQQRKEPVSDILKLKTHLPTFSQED
The test is described as follows: Inhibition of human NPP1 at 100 uM using pNP-TMP as substrate preincubated for 3 mins followed by substrate addition measured after 15 mins relative to control. Summed up:
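Human NPP1 (4−5 μg) or NPP3 (12−14 μg) cell lysate in mM 1 CaCl2, 140 NaCl, 5 KCl, 50 Tris pH 8.5, 37 °C. Compound at 100 μM, 3 min preincubation, 100 μM pNP-TMP substrate. p-Nitrophenol read at 405 nm after 15 min. Blank with enzyme added at end subtracted. Activity without compound taken as 100%. At least two independent experiments in triplicate.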

Test [6] deals with T3, Ectonucleoside triphosphate diphosphohydrolase 2 (Homo sapiens) (UniProt Q9Y5L3).
T3 sequence (whole entry): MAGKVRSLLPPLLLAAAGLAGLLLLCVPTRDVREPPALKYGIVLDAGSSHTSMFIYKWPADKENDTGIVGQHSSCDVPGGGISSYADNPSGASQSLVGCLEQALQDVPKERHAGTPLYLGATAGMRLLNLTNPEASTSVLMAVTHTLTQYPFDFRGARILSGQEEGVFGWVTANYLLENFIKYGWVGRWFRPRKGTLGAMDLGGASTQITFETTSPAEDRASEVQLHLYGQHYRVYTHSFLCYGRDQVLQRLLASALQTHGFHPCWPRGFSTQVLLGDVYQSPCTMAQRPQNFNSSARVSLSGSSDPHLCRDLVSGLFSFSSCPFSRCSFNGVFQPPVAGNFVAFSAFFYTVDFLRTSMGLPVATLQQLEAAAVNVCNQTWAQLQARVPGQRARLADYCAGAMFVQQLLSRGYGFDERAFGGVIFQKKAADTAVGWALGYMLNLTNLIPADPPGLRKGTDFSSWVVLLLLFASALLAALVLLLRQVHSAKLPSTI
Put plainly: Inhibition of human NTPDase2 at 100 uM using ATP as substrate preincubated for 3 mins followed by substrate addition measured after 10 mins by malachite green reagent-based assay. In a few lines: as §1

For orientation: inhibition means the drop in the measured response relative to a control, in per cent.

Molecules are shown by their SMILES. The source made the active and inactive calls. No cut-off for these calls is given here.

Chain of P2Y purinoceptor 6 (Homo sapiens) (Q15077 whole entry): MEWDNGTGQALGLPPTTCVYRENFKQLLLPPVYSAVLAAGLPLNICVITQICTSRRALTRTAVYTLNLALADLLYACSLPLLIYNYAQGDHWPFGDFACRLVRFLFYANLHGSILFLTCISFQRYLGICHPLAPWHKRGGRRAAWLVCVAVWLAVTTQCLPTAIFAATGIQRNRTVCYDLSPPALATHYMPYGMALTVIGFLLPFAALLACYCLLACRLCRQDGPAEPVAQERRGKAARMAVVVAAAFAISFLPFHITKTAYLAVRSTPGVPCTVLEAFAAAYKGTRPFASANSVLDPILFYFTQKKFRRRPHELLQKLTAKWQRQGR
Chain of P2Y purinoceptor 2 (Homo sapiens) (P41231 whole entry): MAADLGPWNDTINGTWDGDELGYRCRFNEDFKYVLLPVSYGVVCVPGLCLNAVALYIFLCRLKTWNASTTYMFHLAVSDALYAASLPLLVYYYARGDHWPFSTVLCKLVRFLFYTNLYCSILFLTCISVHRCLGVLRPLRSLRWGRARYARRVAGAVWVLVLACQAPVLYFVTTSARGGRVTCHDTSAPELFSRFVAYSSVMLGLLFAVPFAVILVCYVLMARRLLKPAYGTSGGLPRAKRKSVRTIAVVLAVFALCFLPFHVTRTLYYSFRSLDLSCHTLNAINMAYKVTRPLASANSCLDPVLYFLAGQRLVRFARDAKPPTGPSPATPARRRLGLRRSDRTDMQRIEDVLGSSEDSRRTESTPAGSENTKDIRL
Chain of P2Y purinoceptor 4 (Homo sapiens) (P51582 whole entry): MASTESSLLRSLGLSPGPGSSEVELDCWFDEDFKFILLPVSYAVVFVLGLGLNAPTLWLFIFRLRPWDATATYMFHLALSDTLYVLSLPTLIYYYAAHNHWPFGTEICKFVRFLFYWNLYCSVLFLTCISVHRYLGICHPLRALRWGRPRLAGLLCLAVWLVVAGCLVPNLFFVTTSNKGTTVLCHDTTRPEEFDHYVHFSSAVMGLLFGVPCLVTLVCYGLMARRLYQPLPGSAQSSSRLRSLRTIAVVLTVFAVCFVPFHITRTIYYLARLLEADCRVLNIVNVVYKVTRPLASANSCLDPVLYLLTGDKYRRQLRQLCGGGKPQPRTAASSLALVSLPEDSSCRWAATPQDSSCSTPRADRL

With `O=c1ccn([C@@H]2O[C@H](COP(=S)(S)OP(=O)(O)OP(=O)(O)O)[C@@H](O)[C@H]2O)c(=O)[nH]1` (stereo partly drawn), the inhibition entry in test [1] and in test [6] was “inactive” in each case. Further, the result in test [2] and in test [4] was inactive. For the same compound, the result in test [3] was Active. This compound also showed an inhibition in test [5] of 100%.
`O=c1ccn([C@@H]2O[C@H](COP(=S)(S)OP(=O)(O)O)[C@@H](O)[C@H]2O)c(=O)[nH]1` (stereo partly drawn): the values for the inhibition in test [1], in test [5] and in test [6] were 15%, 80 to 100% and 15%, respectively. In addition, the result in test [2] and in test [4] was inactive. For the same compound, the result in test [3] was Active.
Consider `O=c1ccn([C@@H]2O[C@H](COP(=S)(S)OP(=O)(O)CP(=O)(O)O)[C@@H](O)[C@H]2O)c(=O)[nH]1` (stereo partly drawn), for which the inhibition in test [1] is 15%; in test [5], 80 to 100%; in test [6], 15%. Moreover, the result in test [2], in test [3] and in test [4] was inactive.

(Values after ChEMBL document CHEMBL4177769, “Highly Selective and Potent Ectonucleotide Pyrophosphatase-1 (NPP1) Inhibitors Based on Uridine 5'-Pα,α-Dithiophosphate Analogues” (J Med Chem, 2018).)
